Measured values as given in ChEMBL document CHEMBL1144120, “In vitro evaluation of antifungal properties of phenylpropanoids and related compounds acting against dermatophytes” (1999).
In brackets after ≈: the same amount, converted by molar mass. Activity calls are given as the source filed them. The rule behind the calls is not given here.

Assays:
[1] = tested on: Trichophyton mentagrophytes; test: Antifungal activity against Trichophyton mentagrophytes ATCC 9972 up to 50 ug/mL by agar dilution method; format: functional, organism-based
Procedure, shortened: (§1)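 Dermatophytes were tested by agar dilution on Sabouraud chloramphenicol agar in 96-well plates. DMSO stock solutions were serially two-fold diluted into the medium to give final concentrations of 0.10–50 µg/mL, with DMSO not exceeding 2%. Each well received 5 µL of spore suspension.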

Trichophyton rubrum [2] = test: Antifungal activity against Trichophyton rubrum C 113 up to 50 ug/mL by agar dilution method; format: functional, organism-based; procedure, shortened: as §1
Epidermophyton floccosum [3] = test: Antifungal activity against Epidermophyton floccosum C 114 up to 50 ug/mL by agar dilution method; format: functional, organism-based; procedure, shortened: as §1
Nannizzia gypsea [4] = test: Antifungal activity against Microsporum gypseum C 115 by agar dilution method; format: functional; procedure, shortened: as §1
[5] = tested on: Trichophyton mentagrophytes; test: Antifungal activity against Trichophyton mentagrophytes ATCC by agar dilution method; format: functional; procedure, shortened: as §1
Trichophyton rubrum [6] = test: Antifungal activity against Trichophyton rubrum C 113 by agar dilution method; format: functional; procedure, shortened: as §1
Epidermophyton floccosum [7] = test: Antifungal activity against Epidermophyton floccosum C 114 by agar dilution method; format: functional; procedure, shortened: as §1
Candida albicans = test: Antifungal activity against Candida albicans ATCC 10231 by agar dilution method; format: functional, organism-based
Procedure, shortened: (§2)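 Sabouraud chloramphenicol agar dilution in 96-well plates. Strains were grown on Sabouraud chloramphenicol agar slants for 48 h at 30 °C and suspended in sterile distilled water, adjusted to 10^6 viable cells/mL. DMSO stocks were serially two-fold diluted into the agar to give 0.10–50 µg/mL, with DMSO ≤2% final. 5 µL inoculum per well; incubated 24, 48 or 72 h at 30 °C per control growth; MIC recorded.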

Saccharomyces cerevisiae = test: Antifungal activity against Saccharomyces cerevisiae ATCC 9763 by agar dilution method; format: functional, organism-based; procedure, shortened: as §2
Cryptococcus neoformans = test: Antifungal activity against Cryptococcus neoformans ATCC 32264 by agar dilution method; format: functional, organism-based; procedure, shortened: as §2
Aspergillus flavus = test: Antifungal activity against Aspergillus flavus ATCC 9170 by agar dilution method; format: functional, organism-based; procedure, shortened: as §2
Aspergillus fumigatus = test: Antifungal activity against Aspergillus fumigatus ATCC 26934 by agar dilution method; format: functional, organism-based; procedure, shortened: as §2
Aspergillus niger = test: Antifungal activity against Aspergillus niger ATCC 9029 by agar dilution method; format: functional, organism-based; procedure, shortened: as §2
Microsporum canis [8] = test: Antifungal activity against Microsporum canis C 112 by agar dilution method; format: functional; procedure, shortened: as §1
Microsporum canis [9] = test: Antifungal activity against Microsporum canis C 112 up to 50 ug/mL by agar dilution method; format: functional, organism-based; procedure, shortened: as §1
Nannizzia gypsea [10] = test: Antifungal activity against Microsporum gypseum C 115 up to 50 ug/mL by agar dilution method; format: functional, organism-based; procedure, shortened: as §1

MIC (Nannizzia gypsea [4]) [µg/mL]	MIC [5] [µg/mL]	MIC (Trichophyton rubrum [6]) [µg/mL]	MIC (Epidermophyton floccosum [7]) [µg/mL]	MIC (Microsporum canis [8]) [µg/mL]	Structure (SMILES)	Activity [1]	Activity (Trichophyton rubrum [2])	Activity (Epidermophyton floccosum [3])	Activity (Candida albicans)	Activity (Saccharomyces cerevisiae)	Activity (Cryptococcus neoformans)	Activity (Aspergillus flavus)	Activity (Aspergillus fumigatus)	Activity (Aspergillus niger)	Activity (Microsporum canis [9])	Activity (Nannizzia gypsea [10])
40 (≈ 217 µM)	25 (≈ 136 µM)	40 (≈ 217 µM)	40 (≈ 217 µM)	50 (≈ 271 µM)	CCC(=O)c1ccc2ccccc2c1	inactive	inactive	inactive	inactive	inactive	inactive	inactive	inactive	inactive	inactive	inactive
> 50	> 50	> 50	40 (≈ 224 µM)	> 50	CCC(=O)c1ccc2c(c1)OCO2	inactive	inactive	inactive	inactive	inactive	inactive	inactive	inactive	inactive	inactive	inactive
25 (≈ 126 µM)	25 (≈ 126 µM)	> 50	40 (≈ 202 µM)	40 (≈ 202 µM)	CC(C)C(=O)c1ccc2ccccc2c1	inactive	inactive	inactive	inactive	inactive	inactive	inactive	inactive	inactive	inactive	inactive
> 50	> 50	> 50	> 50	> 50	CCC(O)c1ccc2c(c1)OCO2 (stereo not given)	inactive	inactive	inactive	inactive	inactive	inactive	inactive	inactive	inactive	inactive	inactive
> 50	> 50	> 50	> 50	> 50	CCC(=O)c1cc(OC)c(OC)c(OC)c1	inactive	inactive	inactive	inactive	inactive	inactive	inactive	inactive	inactive	inactive	inactive

More lines, now with the values behind:

Structure (SMILES)	MIC (Nannizzia gypsea [4]) [µg/mL]	MIC [5] [µg/mL]	MIC (Trichophyton rubrum [6]) [µg/mL]	MIC (Epidermophyton floccosum [7]) [µg/mL]	MIC (Microsporum canis [8]) [µg/mL]	Activity [1]	Activity (Trichophyton rubrum [2])	Activity (Epidermophyton floccosum [3])	Activity (Candida albicans)	Activity (Saccharomyces cerevisiae)	Activity (Cryptococcus neoformans)	Activity (Aspergillus flavus)	Activity (Aspergillus fumigatus)	Activity (Aspergillus niger)	Activity (Microsporum canis [9])	Activity (Nannizzia gypsea [10])
COc1ccc(C(O)C(C)C)cc1OC (stereo not given)	> 50	> 50	> 50	> 50	> 50	inactive	inactive	inactive	inactive	inactive	inactive	inactive	inactive	inactive	inactive	inactive
C=CCc1ccc(OC)c(OC)c1 [METHYLEUGENOL]	> 50	> 50	> 50	> 50	> 50	inactive	inactive	inactive	inactive	inactive	inactive	inactive	inactive	inactive	inactive	inactive
CCC(O)c1ccc2ccccc2c1 (stereo not given)	40 (≈ 215 µM)	25 (≈ 134 µM)	40 (≈ 215 µM)	40 (≈ 215 µM)	50 (≈ 268 µM)	inactive	inactive	inactive	inactive	inactive	inactive	inactive	inactive	inactive	inactive	inactive
COc1ccc([C@H](O)[C@H](C)Br)cc1OC	> 50	> 50	> 50	50 (≈ 182 µM)	> 50	inactive	inactive	inactive	inactive	inactive	inactive	inactive	inactive	inactive	inactive	inactive
C=CCc1cc(OC)c(OC)c(OC)c1	> 50	> 50	> 50	> 50	> 50	inactive	inactive	inactive	inactive	inactive	inactive	inactive	inactive	inactive	inactive	inactive
CCC(O)c1cc(OC)c(OC)c(OC)c1 (stereo not given)	> 50	> 50	> 50	50 (≈ 221 µM)	50 (≈ 221 µM)	inactive	inactive	inactive	inactive	inactive	inactive	inactive	inactive	inactive	inactive	inactive
COc1ccc(C(=O)C(C)C)cc1OC	> 50	> 50	50 (≈ 240 µM)	50 (≈ 240 µM)	> 50	inactive	inactive	inactive	inactive	inactive	inactive	inactive	inactive	inactive	inactive	inactive
CCC(=O)c1ccc(OC)cc1	> 50	> 50	> 50	> 50	> 50	inactive	inactive	inactive	inactive	inactive	inactive	inactive	inactive	inactive	inactive	inactive
CC(Cl)C(=O)c1ccccc1 (stereo not given)	20 (≈ 119 µM)	10 (≈ 59.3 µM)	12.5 (≈ 74.1 µM)	15 (≈ 89 µM)	6.25 (≈ 37.1 µM)	inactive	inactive	inactive	inactive	inactive	inactive	inactive	inactive	inactive	inactive	inactive
CCC(=O)c1ccc(OC)c(OC)c1	> 50	> 50	> 50	50 (≈ 257 µM)	> 50	inactive	inactive	inactive	inactive	inactive	inactive	inactive	inactive	inactive	inactive	inactive
